PolyA inhibitor = inhibitors of polyadenylation in S. cerevisiae; S. cerevisiae SKY197-pL101 polyadenylation reporter, beta-gal luminescence; efflux-impaired pdr1/pdr3 knockout yeast; score 100 = 6 SD above DMSO; activity score, % at 12 µM; 0.02% of 300,000 active; AID 1875;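 active = lowest replicate activity score at least 50, where 100 means six control SD above control mean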;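 also: yeast exposed to compound for 9 h at 30 °C; higher score means more reporter readthrough which indicates perturbed polyadenylation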
SUMO Mot1 rescue = blocks SUMOylation pathway, rescuing yeast Mot1-301 growth. 1% of 320,000 active. S. cerevisiae Mot1-301 growth rescue, ATP luminescence, 38.5C; percent above DMSO median, 100 means doubled. AID 2716. growth rescue, % at 18.8 µM;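 active = every valid replicate shows activation above 250% relative to neutral control wells; inactive = the rest, any valid replicate at or below 250%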;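 also: OY570 slx delta 5 strain wells were the positive control but not used for scaling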
VIM-2 inh = blocks Pseudomonas aeruginosa VIM-2 metallo-beta-lactamase. 0.89% of 290,000 active. purified VIM-2, nitrocefin hydrolysis, epi-absorbance fluorescence. AID 1527. inhibition, % at 5.6 µM;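 active = inhibition above the mean of all tested compounds plus 3 SD, cutoff set per screening run, cut at about 7.5% in these data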;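 also: red hydrolysis product quenches plate fluorescence so inhibitors raise well fluorescence; 0% = enzyme with DMSO and 100% = DMSO without enzyme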
NALP1 yeast inh = NALP1 inhibition; S. cerevisiae NALP1/ASC/caspase-1 growth, X-gal OD620, 72 h; inhibition, % at 10 µM; 0.61% of 280,000 active; AID 2071; in the data active = inhibition mostly above about 24%, no sharp cut-off; inactive = mostly below about 32%
IMP-1 inhibitor = blocks Pseudomonas aeruginosa IMP-1 metallo-beta-lactamase; purified IMP-1, nitrocefin hydrolysis, epi-absorbance fluorescence; inhibition, % at 5.6 µM; 0.45% of 290,000 active; AID 1556;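 active = inhibition above the mean plus 3 SD of all compounds in the same screening run, cut at about 4.5% in these data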;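 also: 0% = IMP-1 with DMSO and 100% = DMSO wells lacking enzyme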
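System: Purified IMP-1 | Read-out basis: Percent enzyme inhibition | Controls: IMP-1 with DMSO as 0%, enzyme-free DMSO as 100% | Replicates: One well per compound | Doses: 5.6 µM nominal single concentration | Detection: Epi-absorbance fluorescence, 480 nm excitation, 530 nm emission | Incubation: 25 °C, 15 min preincubation, 25 min reaction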
NLRP3 yeast inh = blocks the NALP3 inflammasome reconstituted in yeast; 0.39% of 330,000 active; Yeast reconstituted NLRP3/ASC/caspase-1, beta-gal luminescence, 24 h; inhibition, % at 10 µM; AID 2825;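 active = inhibition of 50% or more; inactive = inhibition below 50%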;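 also: plate controls were induced DMSO wells for no effect and uninduced yeast grown without galactose for full effect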
Yeast Mot1 SUMO = inhibits SUMO pathway, affecting Mot1-301 yeast growth | growth activity, percent, % at 42 µM | 2,300 tested, under 10 active | shares compounds with SUMO Mot1 rescue | S. cerevisiae Mot1-301 galactose growth, ATP luminescence, 24 h; -100 = growth of slx-deleted rescue strain;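 active = Signal drops as the depositor expects, and the fitted half-maximal dose is no more than ten times the top valid tested dose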;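 also: more negative values mean stronger growth rescue toward the control strain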
NALP3 confirm = NALP3 inhibition confirmation in yeast; shares compounds with NLRP3 yeast inh; 81% of 1,300 active; AID 435006; yeast expressing human NALP3, luminescence; inhibition, % at 10 µM; in the data active = inhibition above about 48%
Casp1-ASC yeast = counter-screen for NALP3 inhibitors: yeast caspase-1-ASC; 66% of 1,000 active; AID 488784; inhibition, % at 10 µM; shares compounds with NLRP3 yeast inh; yeast expressing Caspase-1-ASC, luminescence counter screen
NALP3 retest = confirmation retest of NALP3 inhibitors in yeast; shares compounds with NLRP3 yeast inh; inhibition, % at 10 µM; 53% of 1,000 active; yeast expressing human NALP3, luminescence read-out
Starred values were filed as active, the others as inactive. Most compounds without a hit are left out; they make up all but 2.9% or so of the library. Rule as the data show it, unless noted: active = inhibition above about 50%; inactive = the rest.

What do the screens show for `CO[C@@H]1C=CC23c4cc5c(cc4CO[C@]2(O)CN(C)[C@H]3C1)OCO5` (stereo partly drawn)?
SUMO Mot1 rescue: -19; NLRP3 yeast inh: 1

Results for C=CCn1c(O)c(C=Nc2ccc(F)cc2)c(=O)[nH]c1=O ?
PolyA inhibitor: 0; SUMO Mot1 rescue: 1; VIM-2 inh: -1; NALP1 yeast inh: 13; IMP-1 inhibitor: -2; NLRP3 yeast inh: -3

How did C[C@]12CC[C@@H](O)C[C@@H]1CC[C@@H]1[C@@H]2CC[C@]2(C)C(=O)CC[C@@H]12 do in these assays?
PolyA inhibitor: 7; SUMO Mot1 rescue: -21; VIM-2 inh: 0; NALP1 yeast inh: 21; IMP-1 inhibitor: 0; NLRP3 yeast inh: 56*; NALP3 confirm: 67*; Casp1-ASC yeast: 60*; NALP3 retest: 61*

What do the screens show for `Cc1c2ccncc2c(C)c2c1[nH]c1ccccc12`?
PolyA inhibitor: 9; SUMO Mot1 rescue: 15; VIM-2 inh: 2; NALP1 yeast inh: 95*; IMP-1 inhibitor: -6; NLRP3 yeast inh: 82*; NALP3 confirm: 93*; Casp1-ASC yeast: 72*; NALP3 retest: 40

How did Cc1ccc(OP(=O)(O)Oc2ccc(C)cc2)cc1 do in these assays?
PolyA inhibitor: -16; SUMO Mot1 rescue: -31; VIM-2 inh: -3; IMP-1 inhibitor: -3; NLRP3 yeast inh: -5

Results for C[C@]12CCC3C(CC[C@H]4CC(=O)CC[C@]34C)C1CCC2=O (stereo partly drawn) ?
SUMO Mot1 rescue: 17; NLRP3 yeast inh: 61*; NALP3 confirm: 56*

Results for Fc1ccc(C(OCCN2CCN(CCCc3ccccc3)CC2)c2ccc(F)cc2)cc1 ?
PolyA inhibitor: -32; SUMO Mot1 rescue: -11; NLRP3 yeast inh: 50*; NALP3 confirm: 59*

Results for CCC(C)N1C(=O)/C(=C/c2ccc3c(c2)CCN3CCCCl)C(=O)NC1=S (stereo not drawn) ?
PolyA inhibitor: -1; SUMO Mot1 rescue: -13; VIM-2 inh: -1; NALP1 yeast inh: 12; IMP-1 inhibitor: -1

How did COc1ccc(CNC(=O)C(NC(C)=O)C(C)C)cc1OC (stereo not drawn) do in these assays?
PolyA inhibitor: 5; VIM-2 inh: -3; NALP1 yeast inh: 4; IMP-1 inhibitor: -2; NLRP3 yeast inh: 10

Results for c1cc(C2N3CCCN2CC3)ccn1 (stereo not drawn) ?
PolyA inhibitor: -17; SUMO Mot1 rescue: -3; VIM-2 inh: 0; NALP1 yeast inh: 30; IMP-1 inhibitor: -1; NLRP3 yeast inh: 7

How did C[C@]12CCC3C(CC[C@H]4C[C@H](O)CC[C@]34C)C1C[C@@H](CCCCl)[C@@H]2O (stereo partly drawn) do in these assays?
SUMO Mot1 rescue: -5; NLRP3 yeast inh: 57*; NALP3 confirm: 62*

Results for CCOC(C(=O)OCCCN(CC)CC)(c1ccccc1)c1ccccc1 ?
PolyA inhibitor: 2; SUMO Mot1 rescue: 510*; VIM-2 inh: -3; NALP1 yeast inh: 16; IMP-1 inhibitor: -3; NLRP3 yeast inh: 23; Yeast Mot1 SUMO: -1

Results for CC(NCc1ccc(Cl)cc1)C(O)c1ccccc1 (stereo not drawn) ?
PolyA inhibitor: 9; SUMO Mot1 rescue: 24; VIM-2 inh: 1; NALP1 yeast inh: -5; IMP-1 inhibitor: -1; NLRP3 yeast inh: 3

How did CCN1CCN(c2cc(N3CCCC3)c(F)cc2[N+](=O)[O-])CC1 do in these assays?
PolyA inhibitor: -7; SUMO Mot1 rescue: -5; VIM-2 inh: -1; NALP1 yeast inh: 7; IMP-1 inhibitor: -5; NLRP3 yeast inh: 25

Results for CNC(C(=O)c1ccccc1)C(OC(C)=O)c1cccc([N+](=O)[O-])c1 (stereo not drawn) ?
PolyA inhibitor: -19; SUMO Mot1 rescue: -2; VIM-2 inh: -1; NALP1 yeast inh: -3; IMP-1 inhibitor: -3; NLRP3 yeast inh: 10

How did O=c1oc2ccccc2c(O)c1[C@H]1c2ccc(O)cc2Oc2c1c(=O)oc1ccccc21 do in these assays?
PolyA inhibitor: -17; SUMO Mot1 rescue: -39; VIM-2 inh: -1; IMP-1 inhibitor: -1; NLRP3 yeast inh: 79*; NALP3 confirm: 85*; Casp1-ASC yeast: 87*; NALP3 retest: 78*

Results for N#CC(C#N)=Cc1ccc(-c2ccccc2)o1 ?
PolyA inhibitor: -22; SUMO Mot1 rescue: 10; VIM-2 inh: -3; NALP1 yeast inh: 35; IMP-1 inhibitor: -1; NLRP3 yeast inh: 73*; NALP3 confirm: 74*

Results for CCCCCCCCCCCCCCCC[N+](C)(C)C ?
PolyA inhibitor: 13; SUMO Mot1 rescue: 240; NLRP3 yeast inh: 60*; NALP3 confirm: 53*; Casp1-ASC yeast: 55*; NALP3 retest: 59*

What do the screens show for `C[C@@H]1NCCc2cc(O)c(O)cc21`?
SUMO Mot1 rescue: -11; NLRP3 yeast inh: 17

Results for Cc1c(-c2cccc(Cl)c2)nc2ccccc2c1C(=O)N1CCC2(CC1)OCCO2 ?
PolyA inhibitor: -7; SUMO Mot1 rescue: -30; VIM-2 inh: 1; NALP1 yeast inh: 19; IMP-1 inhibitor: -2; NLRP3 yeast inh: 77*; NALP3 confirm: 45; Casp1-ASC yeast: 21; NALP3 retest: 13

Results for CC(N)C(=O)OC(C)(C)Cc1ccc(Cl)cc1 (stereo not drawn) ?
SUMO Mot1 rescue: 16; NLRP3 yeast inh: 69*; NALP3 confirm: 56*; Casp1-ASC yeast: 48; NALP3 retest: 56*

What do the screens show for `CCN(CCNc1ccc([N+](=O)[O-])c2cccnc12)S(=O)(=O)c1ccccc1`?
PolyA inhibitor: 5; SUMO Mot1 rescue: 18; VIM-2 inh: -4; NALP1 yeast inh: 16; IMP-1 inhibitor: -3; NLRP3 yeast inh: 1

What do the screens show for `CC[C@]12CC[C@H](O)CC1=CCC1C2CC[C@]2(C)C(=O)CCC12` (stereo partly drawn)?
SUMO Mot1 rescue: -12; NLRP3 yeast inh: 67*; NALP3 confirm: 60*

Results for C[C@]12CC(=CO)C(=O)C[C@@H]1CC[C@@H]1[C@@H]2CC[C@@]2(C)[C@H]1CC[C@]2(C)O ?
VIM-2 inh: -4; NALP1 yeast inh: 16; IMP-1 inhibitor: -3
